Where “and” joins values, the source holds several entries; their conditions need not be identical. Identical values can stand only once.
System: Fibroblast
Assay: Multiplex assay against human fibroblast
Type: toxicity, cell-based
Details: number of replicates 2
Outline: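 Hoechst33342, BioTracker Green Microtubule Cytoskeleton Dye, MitoTracker Red and Annexin V Alexa Fluor 680 were added to live cells at seeding, and imaging on a CQ1 microscope at 37°C and 5% CO2 followed compound addition. Gating by CellPathfinder machine learning separated cells into Hoechst high-intensity objects or normal cells, then normal cells into healthy, pyknosed or fragmented nuclei, then pyknosed cells into mitotic or apoptotic. Per cents of healthy-nucleus cells are reported for the tubulin, mitochondrial-mass and membrane-permeability phenotypes.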

[1] = 12 h, 1 µM, compound concentration 1 uM
[2] = 12 h, 10 µM, compound concentration 10 uM
[3] = 24 h, 1 µM, compound concentration 1 uM
[4] = 24 h, 10 µM, compound concentration 10 uM
[5] = 48 h, 1 µM, compound concentration 1 uM
[6] = 48 h, 10 µM, compound concentration 10 uM

`CN[C@@H]1CC[C@@H](c2ccc(Cl)c(Cl)c2)c2ccccc21.Cl` was tested, and the “Population Apoptotic (%)” value [1] was 43% and 37%, the “Population Fragmented Nuclei (%)” value [1] was 14% and 18% and the “Population Healthy Nuclei (%)” value [1] was 55% and 62%. For the same compound, the “Population Hoechst High Intensity Objects (%)” value [1] was 0%, the “Population Membrane Permeable-Phenotype (%)” value [1] was 12% and 9% and the “Population Mitochondria Different-Phenotype (%)” value [1] was 2% and 0%. For the same compound, the “Population Mitotic Cells (%)” value [1] was 56% and 62%, the “Population Normal (%)” value [1] was 100% and 99% and the “Population Pyknosed Nuclei (%)” value [1] was 29% and 19%. The “Population Tubulin-Different-Phenotype (%)” value [1] was 37% and 20%, the “Total Cell Count” value [1] was 194 and the “Population Apoptotic (%)” value [2] was 28% and 53%. For the same compound, the “Population Fragmented Nuclei (%)” value [2] was 17% and 15%, the “Population Healthy Nuclei (%)” value [2] was 56% and 55% and the “Population Hoechst High Intensity Objects (%)” value [2] was 0%. For the same compound, the “Population Membrane Permeable-Phenotype (%)” value [2] was 11% and 8%, the “Population Mitochondria Different-Phenotype (%)” value [2] was 10% and 14% and the “Population Mitotic Cells (%)” value [2] was 71% and 46%. For the same compound, the “Population Normal (%)” value [2] was 100% and 99%, the “Population Pyknosed Nuclei (%)” value [2] was 26% and 28% and the “Population Tubulin-Different-Phenotype (%)” value [2] was 82% and 77%. For the same compound, the “Population Apoptotic (%)” value [3] was 43% and 40%, the “Population Fragmented Nuclei (%)” value [3] was 16% and 17% and the “Population Healthy Nuclei (%)” value [3] was 57% and 65%. The “Population Hoechst High Intensity Objects (%)” value [3] was 0% and 1%, the “Population Membrane Permeable-Phenotype (%)” value [3] was 8% and 2% and the “Population Mitochondria Different-Phenotype (%)” value [3] was 1% and 4%. For the same compound, the “Population Mitotic Cells (%)” value [3] was 56% and 60%, the “Population Normal (%)” value [3] was 99% and 98% and the “Population Pyknosed Nuclei (%)” value [3] was 25% and 16%. For the same compound, the “Population Tubulin-Different-Phenotype (%)” value [3] was 39% and 19%, the “Population Apoptotic (%)” value [4] was 53% and 65% and the “Population Fragmented Nuclei (%)” value [4] was 13% and 15%. For the same compound, the “Population Healthy Nuclei (%)” value [4] was 56% and 53%, the “Population Hoechst High Intensity Objects (%)” value [4] was 0% and the “Population Membrane Permeable-Phenotype (%)” value [4] was 7% and 5%. For the same compound, the “Population Mitochondria Different-Phenotype (%)” value [4] was 29% and 49%, the “Population Mitotic Cells (%)” value [4] was 46% and 34% and the “Population Normal (%)” value [4] was 100% and 99%. The “Population Pyknosed Nuclei (%)” value [4] was 30% and 32%, the “Population Tubulin-Different-Phenotype (%)” value [4] was 89% and 88% and the “Total Cell Count” value [4] was 212 and 201. For the same compound, the “Population Apoptotic (%)” value [5] was 78% and 55%, the “Population Fragmented Nuclei (%)” value [5] was 21% and 22% and the “Population Healthy Nuclei (%)” value [5] was 60% and 64%. The “Population Hoechst High Intensity Objects (%)” value [5] was 0%, the “Population Membrane Permeable-Phenotype (%)” value [5] was 2% and 3% and the “Population Mitochondria Different-Phenotype (%)” value [5] was 0%. For the same compound, the “Population Mitotic Cells (%)” value [5] was 21% and 44%, the “Population Normal (%)” value [5] was 99% and the “Population Pyknosed Nuclei (%)” value [5] was 17% and 12%. The “Population Apoptotic (%)” value [6] was 75% and 88%, the “Population Fragmented Nuclei (%)” value [6] was 12% and 14% and the “Population Healthy Nuclei (%)” value [6] was 66% and 51%. For the same compound, the “Population Hoechst High Intensity Objects (%)” value [6] was 1% and 0%, the “Population Membrane Permeable-Phenotype (%)” value [6] was 11% and 1% and the “Population Mitochondria Different-Phenotype (%)” value [6] was 40% and 47%. For the same compound, the “Population Mitotic Cells (%)” value [6] was 24% and 11%, the “Population Normal (%)” value [6] was 98% and 100% and the “Population Pyknosed Nuclei (%)” value [6] was 21% and 34%. For the same compound, the “Population Tubulin-Different-Phenotype (%)” value [6] was 84% and 69% and the “Total Cell Count” value [6] was 196.
In the case of `CC1(C)C(=O)N([C@H]2CCc3c(O)cccc32)c2nc(Nc3cccc(CN4CCCC4)c3)ncc21`, the “Population Apoptotic (%)” value [1] was 38% and 68%, the “Population Fragmented Nuclei (%)” value [1] was 14% and 18% and the “Population Healthy Nuclei (%)” value [1] was 75% and 64%. For the same compound, the “Population Hoechst High Intensity Objects (%)” value [1] was 0%, the “Population Membrane Permeable-Phenotype (%)” value [1] was 5% and the “Population Mitochondria Different-Phenotype (%)” value [1] was 0% and 4%. For the same compound, the “Population Mitotic Cells (%)” value [1] was 61% and 31%, the “Population Normal (%)” value [1] was 100% and the “Population Pyknosed Nuclei (%)” value [1] was 9% and 17%. For the same compound, the “Population Tubulin-Different-Phenotype (%)” value [1] was 22% and 16%, the “Total Cell Count” value [1] was 136 and 183 and the “Population Apoptotic (%)” value [2] was 77% and 80%. The “Population Fragmented Nuclei (%)” value [2] was 22% and 20%, the “Population Healthy Nuclei (%)” value [2] was 43% and 42% and the “Population Hoechst High Intensity Objects (%)” value [2] was 1%. The “Population Membrane Permeable-Phenotype (%)” value [2] was 9% and 4%, the “Population Mitochondria Different-Phenotype (%)” value [2] was 16% and 12% and the “Population Mitotic Cells (%)” value [2] was 22% and 20%. The “Population Normal (%)” value [2] was 98%, the “Population Pyknosed Nuclei (%)” value [2] was 33% and 37% and the “Population Tubulin-Different-Phenotype (%)” value [2] was 67% and 54%. For the same compound, the “Total Cell Count” value [2] was 150 and 191, the “Population Apoptotic (%)” value [3] was 62% and 70% and the “Population Fragmented Nuclei (%)” value [3] was 18% and 20%. For the same compound, the “Population Healthy Nuclei (%)” value [3] was 67% and 64%, the “Population Hoechst High Intensity Objects (%)” value [3] was 0% and the “Population Membrane Permeable-Phenotype (%)” value [3] was 5% and 2%. For the same compound, the “Population Mitochondria Different-Phenotype (%)” value [3] was 2% and 8%, the “Population Mitotic Cells (%)” value [3] was 37% and 29% and the “Population Normal (%)” value [3] was 99%. The “Population Pyknosed Nuclei (%)” value [3] was 13% and 15%, the “Population Tubulin-Different-Phenotype (%)” value [3] was 22% and 24% and the “Total Cell Count” value [3] was 118 and 154. The “Population Apoptotic (%)” value [4] was 95% and 93%, the “Population Fragmented Nuclei (%)” value [4] was 25% and 22% and the “Population Healthy Nuclei (%)” value [4] was 16%. For the same compound, the “Population Hoechst High Intensity Objects (%)” value [4] was 0% and 1%, the “Population Membrane Permeable-Phenotype (%)” value [4] was 7% and 8% and the “Population Mitochondria Different-Phenotype (%)” value [4] was 21% and 33%. The “Population Mitotic Cells (%)” value [4] was 4% and 6%, the “Population Normal (%)” value [4] was 99% and 98% and the “Population Pyknosed Nuclei (%)” value [4] was 58% and 61%. The “Population Tubulin-Different-Phenotype (%)” value [4] was 46% and 79%, the “Total Cell Count” value [4] was 176 and 153 and the “Population Apoptotic (%)” value [5] was 69% and 79%. For the same compound, the “Population Fragmented Nuclei (%)” value [5] was 13% and 14%, the “Population Healthy Nuclei (%)” value [5] was 61% and 52% and the “Population Hoechst High Intensity Objects (%)” value [5] was 0%. For the same compound, the “Population Membrane Permeable-Phenotype (%)” value [5] was 18% and 15%, the “Population Mitochondria Different-Phenotype (%)” value [5] was 4% and 0% and the “Population Mitotic Cells (%)” value [5] was 30% and 20%. For the same compound, the “Population Normal (%)” value [5] was 100% and 99%, the “Population Pyknosed Nuclei (%)” value [5] was 24% and 32% and the “Population Tubulin-Different-Phenotype (%)” value [5] was 32% and 20%. For the same compound, the “Total Cell Count” value [5] was 105 and 132, the “Population Apoptotic (%)” value [6] was 97% and 95% and the “Population Fragmented Nuclei (%)” value [6] was 15% and 19%. For the same compound, the “Population Healthy Nuclei (%)” value [6] was 17%, the “Population Hoechst High Intensity Objects (%)” value [6] was 2% and the “Population Membrane Permeable-Phenotype (%)” value [6] was 14% and 20%. For the same compound, the “Population Mitochondria Different-Phenotype (%)” value [6] was 28% and 40%, the “Population Mitotic Cells (%)” value [6] was 2% and 4% and the “Population Normal (%)” value [6] was 97%. The “Population Pyknosed Nuclei (%)” value [6] was 67% and 62%, the “Population Tubulin-Different-Phenotype (%)” value [6] was 61% and 64% and the “Total Cell Count” value [6] was 126 and 145.
